We go through one compound from PMC8184462 (Annals of Translational Medicine, 2021).

Data set [1] has as its system NSCLC HCC827 cell line harboring EGFR-sensitive mutants. The following applies: ref [14],[15]; cited from earlier work.
Data set [2] has as its system T790M-mutant NSCLC cell line H1975. The following applies: ref [14],[15]; cited from earlier work.
In another data set the test system is NSCLC. The following applies: ref [15], cited from earlier work.
A short description of data set [3]: Plasma pharmacokinetics of unlabeled almonertinib and metabolite HAS-719. The format is in vivo, human. Put shortly: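 Four healthy fasted male volunteers received one oral [14C]-labeled suspension of the test compound (110 mg/50 µCi) and ate lunch 4 h after dosing. Blood (7 mL) was drawn predose and at 1–504 h, centrifuged (3,000 rpm, 10 min) and stored at –20 °C. Parent and metabolite were quantified by validated LC-MS/MS. Noncompartmental parameters are reported as mean ± SD.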

Data set [4] concerns T790M-mutant NSCLC cell line LU1868. The following applies: ref [14],[15]; cited from earlier work.
Data set [5] is classed as in vivo, human. A digest of the protocol:
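Urine and feces were collected until cumulative recovery exceeded 80% of dose and fell below 1% of dose per day on 2 consecutive days. Radioactivity was counted by liquid scintillation: urine directly, feces after homogenization with solvent and combustion with CO2 trapping. Each interval's excretion was expressed relative to the actual administered radioactivity (vial content minus residue), then summed cumulatively.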

As a reminder, the CL/F is clearance divided by bioavailability, as obtained after extravascular dosing. The term AUC(0-inf) denotes total exposure, with the tail of the curve extrapolated. A word on the AUC(0-t): it is exposure summed from dosing to a finite time, without extrapolation to infinity. What is called Cmax is the highest concentration seen after dosing. The term Tmax denotes the time from dosing to the highest level. As usually defined, the Vd/F is the apparent distribution volume after extravascular dosing. As a reminder, the half-life is the time in which the quantity being followed falls by half. As for `C=CC(=O)Nc1cc(Nc2nccc(-c3cn(C4CC4)c4ccccc34)n2)c(OC)cc1N(C)CCN(C)C` [HS-10296, almonertinib], the Growth inhibition entry in data set [1] was “potently inhibited the growth”. For the same compound, the Growth inhibition entry in data set [2] was “potently inhibited the growth”. Also, the Tolerability result in the data set with NSCLC (26 patients, 55, 110, 220, 260 mg, single or multiple dose) is reported as “well tolerated”. In the data set with NSCLC (55–260 mg), the “Dose linearity of metabolism” value is listed as “linear trend”. Also, the Antitumor activity entry in the data set on NSCLC (NSCLC patients, dose-escalation cohort) was “preliminary antitumor activity”. Besides, the CL/F in data set [3] (LC-MS/MS, single oral 110 mg/50 µCi, mean±SD) turned out to be 36.8 ± 10.8 L/h. Besides, in data set [3] (male, human, po, 110 mg), the area under the curve AUC(0-inf) is 3160 ng·h/mL, the area under the curve AUC(0-t) was 2900 ng·h/mL, the Cmax is 119 ± 27.7 ng/mL and the time to peak (Tmax) came out at 5.25 ± 3.2 h. Moreover, in data set [3] (male, human, po, 110 mg), the Vd/F worked out at 1270 L and the half-life is 25 ± 6.41 h. The Growth inhibition entry in data set [4] was “potently inhibited the growth”. Besides, the Main excretion route result in data set [5] (0–504 hours) is on record as “mainly excreted via feces”. Moreover, the “Cumulative excretion rate of drug TRA (urine + feces)” value in data set [5] (0–504 hours after administration, % of dose) is 90.19%±4.18%. Moreover, in data set [5] (0–504 hours, % of dose), the “Cumulative excretion rate in feces” value was 84.75%±3.35% and the “Cumulative excretion rate in urine” value is reported as 5.44%±0.83%.
